Bioassay records: PubChem BioAssay, several laboratories
Shown is part of a subset that was picked to be rich in hits.
Calb biofilm kill – mixture kills Candida albicans biofilm cells. inhibition, % at 7.6 µM. 0.02% of 120,000 active. C. albicans biofilm persisters + clotrimazole, fluorescence viability; primary screen in compound mixtures of four per well;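 also: compounds exposed to preformed 24 h biofilms for 48 h; 0% = untreated biofilm control and 100% = clotrimazole plus chlorhexidine kill blank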
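Test system: C. albicans biofilms. Buffer or medium: RPMI/MOPS medium, pH 7.0. Timing: 48 h compound exposure at 37 °C. Technique: Alamar Blue fluorescence. Evaluation: percent inhibition of biofilm viability.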
ROMK mod – modulators of human ROMK potassium channel; P48048; Tet-inducible ROMK, thallium flux fluorescence; actives lie on both sides; B-score at 10 µM; 2% of 130,000 active;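 active = signal ratio slope over the read window, or its plate-corrected B-score, at least 3 SD from the plate mean, either direction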;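 also: B-score of the F/F0 ratio slope over 7 to 12 s after thallium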
Target sequence (P48048 whole entry, looked up): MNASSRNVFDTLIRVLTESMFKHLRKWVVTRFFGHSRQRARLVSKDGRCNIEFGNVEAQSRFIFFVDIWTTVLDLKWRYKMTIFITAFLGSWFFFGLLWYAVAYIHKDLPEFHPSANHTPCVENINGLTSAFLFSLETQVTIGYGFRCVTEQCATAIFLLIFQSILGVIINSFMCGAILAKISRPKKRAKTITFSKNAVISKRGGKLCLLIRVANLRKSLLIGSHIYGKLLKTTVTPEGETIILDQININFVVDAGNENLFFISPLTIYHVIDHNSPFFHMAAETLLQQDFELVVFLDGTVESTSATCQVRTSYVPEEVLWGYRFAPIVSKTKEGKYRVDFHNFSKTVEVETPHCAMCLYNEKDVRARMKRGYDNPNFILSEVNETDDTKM
ROMK retest – retested hit modulating human ROMK potassium channel; shares compounds with ROMK mod; ROMK thallium flux, fluorescence ratio; active compounds read low; normalized thallium flux (F/F0 slope) at 10 µM; 54% of 3,000 active; AID 1917;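 active = Flux at 10 µM at least 3 SD below or above vehicle control mean in one or both replicates; inconclusive = no clear call, values can overlap the other calls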
* hit, by the source's call; ? = inconclusive; . = not tested or not shown.

SMILES | Calb biofilm kill | ROMK mod | ROMK retest
N#C/C(=C\c1ccccc1)C(=O)N(c1ccccn1)C1CCCCC1 | 14 | . | 0.045*
CCn1c(SCC(=O)N/N=C\c2ccccc2OCC(=O)O)nnc1-c1ccc(Cl)cc1 | 21 | . | .
Cc1cc(/C=N/n2cnnc2)c(C)n1-c1cc(Cl)ccc1Cl | . | . | ?
Cc1csc2ncc(C(=O)NCCC(c3ccccc3)c3ccccc3)c(=O)n12 | 22 | 0.0073 | .
CCOc1cccc(NC(=O)/C(C#N)=C/c2cccnc2)c1 | 13 | . | 0.035*
O=c1oc2ccccc2n1Cn1c(=O)oc2ccccc21 | . | 2.1 | .
CN(C)CCn1c(=O)n(-c2cccc(Cl)c2)c(=O)c2c3c(sc21)CCCCC3 | 16 | . | .
Cc1cccc(OCCCCNCc2ccccc2)c1 | 11 | -1.3* | 0.062*
COc1cc2nc(SCC(=O)c3ccc(Br)cc3)n3nc(C)nc3c2cc1OC | 9 | -0.025 | .
CC(C)(C)c1cnnn1-c1ccc(C(=O)CCl)cc1 | . | . | 0.054*
CCOC(=O)C1CCN(C(c2cc3c(C)ccc(C)c3[nH]c2=O)c2nnnn2C2CCCCC2)CC1 (stereo unspecified) | . | -1.3 | .
O=C(Nc1cc(Cl)ccc1Cl)N1CCCC1 | 0 | 1.2 | .
O=c1c2ccccc2nc(/C=C/c2ccc([N+](=O)[O-])o2)n1CCCO | . | -3.1* | 0.052*
NC(=O)C1CCN(Cc2nc(-c3cccs3)no2)CC1 | 9 | . | .
Cc1noc(NC(=O)c2ccc(Cl)cc2)c1Cl | 14 | -0.056 | .
c1ccc(Cn2nnnc2C(c2cccs2)N2CCSCC2)cc1 (stereo unspecified) | . | 1.3 | .
Cc1cccc(Cc2c(C)nc3c(C(=O)NCc4ccco4)cnn3c2C)c1 | . | -0.61 | .
Fc1ccc(C2=CC(c3ccco3)n3ncnc3N2)cc1 (stereo unspecified) | 12 | -3.1* | 0.053*
Cc1ccc(O)c(NC2=C(Cl)C(=O)N(Cc3ccccc3)C2=O)c1 | -1 | 0.28 | .
Oc1c(Cl)cc(Cl)cc1/C=N/c1nccs1 | . | 3.1* | 0.1*
COc1ccc(CCNC(=O)C2CCN(Cc3nc(-c4ccccc4F)oc3C)CC2)cc1OC | . | -1.6 | .
CCN1CCN(C(=O)c2ccc(Cn3c(=O)[nH]c4cc(OC)c(OC)cc4c3=O)cc2)CC1 | . | 0.21 | .
Cc1c(CN2CCc3c([nH]c4ccccc34)C2C2CCCCC2)cnn1C (stereo unspecified) | 16 | -0.56 | .
COc1ccccc1/C=C/C=C1N=C(/C=C/c2ccc(Cl)cc2)OC/1=O | 13 | -2.6* | 0.063*
Cc1ccc(NC(=O)CN(C)c2ccc(S(=O)(=O)N3CCCC3)cn2)cc1 | 9 | -0.95 | .
SMILES | Calb biofilm kill | ROMK mod | ROMK retest
N#C/C(=C\c1c[nH]c2ccccc12)c1nnc2n1CCCCC2 | 7 | . | .
O=C(COC(=O)c1cccc(Br)c1)NCCc1ccccc1 | 10 | . | .
CCOC(=O)C(CC)Sc1nnc(COc2ccc(C)cc2)n1-c1ccccc1 (stereo unspecified) | 4 | -4.5* | 0.066*
O=C(C1CCN(Cc2ccccc2)CC1)N1CCCC1 | . | . | 0.074
Clc1ccc(OCCn2ccnc2)c(Br)c1 | . | 0.016 | .
CCCCOC(=O)N1CCOCCOCCOCC1 | 17 | . | .
COc1ccc(NC(=O)C2OCCc3ccccc32)c(OC)c1 (stereo unspecified) | . | -0.55 | .
CCN(c1ccc(F)cc1)S(=O)(=O)c1ccc2[nH]cc(C(=O)NCCCN3CCOCC3)c(=O)c2c1 | 13 | 0.048 | .
O=c1c2ccc(Cl)cc2nc(-c2cccc(C(F)(F)F)c2)n1O | . | 1.6 | .
O=C(NC1CCCC1)C1=COCCO1 | . | 0.93 | .
O=C(O)c1cccc(CN2C(=O)S/C(=C/c3cccc([N+](=O)[O-])c3)C2=O)c1 | 14 | -12* | 0.03*
Nc1nonc1-c1nc2ccccc2n1CC(=O)Nc1ccccc1 | 17 | . | .
Cc1cc(C(=O)CSc2nnnn2-c2ccc(O)cc2)c(C)n1Cc1ccc2c(c1)OCO2 | . | . | ?
C=CCN(CC=C)S(=O)(=O)c1ccc(NC(=S)NC(=O)/C=C/c2ccc(C)cc2)cc1 | . | 1.7* | 0.084
COCCCNc1ccc([N+](=O)[O-])cc1C(=O)Nc1cccc(C)n1 | -1 | -4.1* | 0.045*
Cc1nnc(Nc2ccc(Cl)c(C(F)(F)F)c2)[nH]c1=O | -4 | -0.73 | .
COc1ccccc1Nc1ncnc2nc[nH]c12 | . | 4* | 0.084
O=C(O)[C@H]1CCCC[C@H]1C(=O)NCCc1ccccc1 | . | 2.1 | .
O=C1/C(=C\c2ccc(O)c(O)c2)C(c2ccccc2)=NN1c1ccccc1 | 7 | -3.9* | ?
Cc1ccnc(SCC(=O)c2cccs2)n1 | 2 | 0.44 | .
CCOC(=O)C(NC(C)=O)C(=O)Nc1ccc(C(C)C)cc1 (stereo unspecified) | 20 | -0.65 | .
CS(=O)(=O)N1CCC(C(=O)Nc2ccccc2)CC1 | . | -0.11 | .
O=C(NCC(=O)N(c1cccnc1)C(C(=O)NC1CCCC1)c1cccs1)c1cccs1 (stereo unspecified) | 23 | 0.92 | .
Cn1cccc1/C=C1\SC(=Nc2ccc(O)cc2)NC1=O | 12 | -0.55 | .
N=c1c2c(-c3ccccc3)c(-c3ccccc3)oc2ncn1CCCN1CCOCC1 | . | -3.8* | 0.082
SMILES | Calb biofilm kill | ROMK mod | ROMK retest
CCOC(=O)c1ccccc1OC(=O)CS(=O)c1ccccc1[N+](=O)[O-] (stereo unspecified) | 14 | 0.88 | .
Cc1ncsc1CCOC(=O)C12CC3CC(CC(C3)C1)C2 | . | 0.098 | .
Cc1ccc(S(=O)(=O)N2CCCC2)cc1[N+](=O)[O-] | 3 | 1.6 | .
O=c1[nH]c(=O)n(-c2ccccc2)c2c1C(C(F)(F)F)(C(F)(F)F)N=C(CCC1CCCCC1)N2 | 5 | -3.4* | 0.062*
CCNC(=O)CC1SC(=Nc2ccc(Cl)cc2)N(CC)C1=O (stereo unspecified) | 12 | 0.91 | .
CCOC(=O)N1CCN(C(=O)CSc2nnc(-c3cc(OC)ccc3OC)o2)CC1 | . | -0.099 | .
CC1(C)C2CCC1(CS(=O)(=O)N1CCOCC1)C(=O)C2 (stereo unspecified) | . | 2.4 | .
S=c1[nH]nc(-c2ccccn2)n1/N=C/c1ccc(-c2ccccc2Cl)o1 | 6 | 0.33 | .
C=C(C)CN(CC)c1nc(N)c(C#N)c(CC#N)c1C#N | . | -2.6* | 0.055*
O=C1CC(c2ccc(OCCCCCOc3ccc(C4CC(=O)NC4=O)cc3)cc2)C(=O)N1 (stereo unspecified) | 9 | -3.5* | 0.06*
O=C(C[n+]1cccc(CNC(=O)c2ccc(OC(F)F)cc2)c1)Nc1ccccc1Cl | 10 | . | .
CCc1ccc(Nc2nnc(SC3CCOC3=O)s2)cc1 (stereo unspecified) | 6 | . | .
Cc1ccc(S(=O)(=O)c2nc(C(C)(C)C)oc2N2CCOCC2)cc1 | . | 0.054 | .
CC(=O)N1CCc2cc(Br)cc(S(=O)(=O)N3CCc4ccccc43)c21 | 5 | -0.52 | .
C=CCNCCCOc1ccc(Cl)cc1Br | 16 | -0.72 | .
CC(C)(C)c1cc(C(=O)NNC(=O)Nc2ccccc2)n(Cc2ccccc2)n1 | 4 | . | .
O=C(Cc1ccccc1)NC(Nc1ccccc1)C(Cl)(Cl)Cl (stereo unspecified) | . | 0.095 | .
Cc1cc(OCCCCCNCCO)ccc1Cl | . | -1.9 | .
Cc1cc(C(=O)N2CCCC(C(=O)c3cccc(C(F)(F)F)c3)C2)nc(C)n1 (stereo unspecified) | 8 | -0.03 | .
CCCC(c1nnnn1C(C)(C)C)N1CCN(Cc2ccccc2OC)CC1 (stereo unspecified) | 19 | 0.077 | .
CCOc1ccc(-n2c(COc3ccc(C)cc3)nnc2SCC(N)=O)cc1 | . | 1.1 | .
COc1ccccc1C(=O)O/N=C(\N)c1ccccn1 | 10 | . | 0.083
